Data reported in ChEMBL document CHEMBL3877264, “Quinolidene-rhodanine conjugates: Facile synthesis and biological evaluation” (Eur J Med Chem, 2017).
Converted amounts (≈) assume the structure as drawn.

Legend:
Pseudomonas fluorescens [1] = assay: Growth inhibition of Pseudomonas fluorescens NCIM 2036 at 3 ug/ml measured after 8 hrs relative to control; assay type: functional; details: NCIM 2036, 8 h, read-out: GI
Procedure, shortened: (§1)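 Bacteria grown in LB at 37 °C and 180 rpm to OD 1. Compounds added to wells, then 0.1% inoculum of 1 OD culture (620 nm). Growth read as OD at 620 nm after 8 h for gram-negative and after 12 h for gram-positive strains.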

[2] = system: Mycobacterium tuberculosis; assay: Growth inhibition of Mycobacterium bovis BCG ATCC 35743 at active stage at 6.25 ug/ml measured after 8 days by nitrate reductase dye based two fold dilution method relative to control; assay type: functional; details: BCG str. ATCC 35743, 192 h, read-out: GI
Procedure, shortened: (§2)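 M. bovis BCG was grown in Dubos medium and assayed in Mycobacterium pheli minimal medium (pH 6.6), with compounds from DMSO stocks. Incubation lasted 8 days for active and 12 days for dormant cultures. Viability was read by nitrate reductase at 540 nm against cell-free blanks, with vehicle set as 100% growth. Primary screen was at 30, 10 and 3 µg/ml, in triplicate, mean ± SD. MIC was taken from dose-response curves.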

[3] = Cytotoxicity against […]-differentiated human THP1 cells measured after 48 hrs by MTT assay; assay type: toxicity, cell-based, THP-1
Procedure, shortened: (§3)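 MTT assay with 48 h compound exposure. THP-1 macrophages made by 24 h PMA treatment. Each concentration tested in triplicate in one experiment. % cytotoxicity = (control−test)/(control−blank)×100, with control = cells + DMSO and blank = medium without cells. IC50 from % survival versus concentration plots.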

Pseudomonas fluorescens [4] = assay: Growth inhibition of Pseudomonas fluorescens NCIM 2036 at 30 ug/ml measured after 8 hrs relative to control; assay type: functional; details: NCIM 2036, 8 h, read-out: GI; procedure, shortened: as §1
[5] = system: Mycobacterium tuberculosis; assay: Growth inhibition of Mycobacterium tuberculosis H37Ra ATCC 25177 at dormant stage measured after 12 days by XTT dye based two fold dilution method; assay type: functional; details: H37Ra ATCC 25177, 288 h
Procedure, shortened: (§4)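 MTB H37Ra was grown in Dubos medium, then exposed in Mycobacterium pheli minimal medium (pH 6.6) to compounds dissolved in DMSO. The assay ended on day 8 (active) or day 12 (dormant). Viable cells were measured by XTT reduction menadione assay at 470 nm, blank-corrected, relative to vehicle control. Triplicates were expressed as mean ± SD. MIC came from dose-response curves.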

[6] = Cytotoxicity against primary HUVEC measured after 48 hrs by MTT assay; assay type: toxicity, cell-based; details: human
[7] = Cytotoxicity against primary HUVEC assessed as growth inhibition at 100 ug/ml measured after 48 hrs by MTT assay relative to control; assay type: toxicity, cell-based; details: human, read-out: GI
Candida albicans = assay: Antifungal activity against Candida albicans NCIM 3471 by standard agar method; assay type: functional
Procedure, shortened: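 MICs determined by standard agar method; DMSO as solvent control.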

[8] = system: Mycobacterium tuberculosis; assay: Growth inhibition of Mycobacterium tuberculosis H37Ra ATCC 25177 at active stage at 50 ug/ml measured after 8 days by XTT dye based two fold dilution method relative to control; assay type: functional; details: H37Ra ATCC 25177, 192 h, read-out: GI; procedure, shortened: as §4
Pseudomonas fluorescens [9] = assay: Antibacterial activity against Pseudomonas fluorescens NCIM 2036 measured after 8 hrs; assay type: functional; details: NCIM 2036, 8 h; procedure, shortened: as §1
[10] = system: Mycobacterium tuberculosis; assay: Growth inhibition of Mycobacterium tuberculosis H37Ra ATCC 25177 at active stage measured after 8 days by XTT dye based two fold dilution method; assay type: functional; details: H37Ra ATCC 25177, 192 h; procedure, shortened: as §4
Bacillus subtilis [11] = assay: Growth inhibition of Bacillus subtilis NCIM 2079 at 10 ug/ml measured after 12 hrs relative to control; assay type: functional; details: NCIM 2079, 12 h, read-out: GI; procedure, shortened: as §1
[12] = system: Mycobacterium tuberculosis; assay: Growth inhibition of Mycobacterium bovis BCG ATCC 35743 at dormant stage at 3.13 ug/ml measured after 12 days by nitrate reductase dye based two fold dilution method relative to control; assay type: functional; details: BCG str. ATCC 35743, 288 h, read-out: GI; procedure, shortened: as §2
[13] = system: Mycobacterium tuberculosis; assay: Growth inhibition of Mycobacterium bovis BCG ATCC 35743 at dormant stage at 0.78 ug/ml measured after 12 days by nitrate reductase dye based two fold dilution method relative to control; assay type: functional; details: BCG str. ATCC 35743, 288 h, read-out: GI; procedure, shortened: as §2
[14] = system: Mycobacterium tuberculosis; assay: Growth inhibition of Mycobacterium bovis BCG ATCC 35743 at dormant stage at 12.5 ug/ml measured after 12 days by nitrate reductase dye based two fold dilution method relative to control; assay type: functional; details: BCG str. ATCC 35743, 288 h, read-out: GI
[15] = system: Mycobacterium tuberculosis; assay: Growth inhibition of Mycobacterium tuberculosis H37Ra ATCC 25177 at active stage at 3.13 ug/ml measured after 8 days by XTT dye based two fold dilution method relative to control; assay type: functional; details: H37Ra ATCC 25177, 192 h, read-out: GI; procedure, shortened: as §4
Bacillus subtilis [16] = assay: Growth inhibition of Bacillus subtilis NCIM 2079 at 30 ug/ml measured after 12 hrs relative to control; assay type: functional; details: NCIM 2079, 12 h, read-out: GI; procedure, shortened: as §1
[17] = system: Mycobacterium tuberculosis; assay: Growth inhibition of Mycobacterium tuberculosis H37Ra ATCC 25177 at active stage at 0.78 ug/ml measured after 8 days by XTT dye based two fold dilution method relative to control; assay type: functional; details: H37Ra ATCC 25177, 192 h, read-out: GI; procedure, shortened: as §4
[18] = system: Mycobacterium tuberculosis; assay: Growth inhibition of Mycobacterium tuberculosis H37Ra ATCC 25177 at dormant stage at 12.5 ug/ml measured after 12 days by XTT dye based two fold dilution method relative to control; assay type: functional; details: H37Ra ATCC 25177, 288 h, read-out: GI
[19] = system: Mycobacterium tuberculosis; assay: Growth inhibition of Mycobacterium bovis BCG ATCC 35743 at dormant stage at 1.56 ug/ml measured after 12 days by nitrate reductase dye based two fold dilution method relative to control; assay type: functional; details: BCG str. ATCC 35743, 288 h, read-out: GI; procedure, shortened: as §2
[20] = Cytotoxicity against human PANC1 cells measured after 48 hrs by MTT assay; assay type: toxicity, cell-based, PANC-1
[21] = system: Mycobacterium tuberculosis; assay: Growth inhibition of Mycobacterium tuberculosis H37Ra ATCC 25177 at dormant stage at 6.25 ug/ml measured after 12 days by XTT dye based two fold dilution method relative to control; assay type: functional; details: H37Ra ATCC 25177, 288 h, read-out: GI; procedure, shortened: as §4
Escherichia coli = assay: Growth inhibition of Escherichia coli NCIM 2688 at 10 ug/ml measured after 8 hrs relative to control; assay type: functional; details: NCIM 2688, 8 h, read-out: GI; procedure, shortened: as §1
Staphylococcus aureus [22] = assay: Growth inhibition of Staphylococcus aureus NCIM 2010 at 3 ug/ml measured after 12 hrs relative to control; assay type: functional; details: NCIM 2010, 12 h, read-out: GI; procedure, shortened: as §1
Staphylococcus aureus [23] = assay: Growth inhibition of Staphylococcus aureus NCIM 2010 at 10 ug/ml measured after 12 hrs relative to control; assay type: functional; details: NCIM 2010, 12 h, read-out: GI; procedure, shortened: as §1
[24] = Selectivity index, ratio of GI50 for human THP1 cells to MIC for Mycobacterium tuberculosis H37Ra ATCC 25177 at dormant stage; assay type: toxicity, cell-based, THP-1; details: read-out: Selectivity Index
Procedure, shortened: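 SI is the cell-line GI50 divided by the dormant-stage mycobacterial MIC. […] THP-1 macrophages were PMA-differentiated for 24 h.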

Bacillus subtilis [25] = assay: Growth inhibition of Bacillus subtilis NCIM 2079 at 3 ug/ml measured after 12 hrs relative to control; assay type: functional; details: NCIM 2079, 12 h, read-out: GI; procedure, shortened: as §1
[26] = Cytotoxicity against […]-differentiated human THP1 cells assessed as growth inhibition at 100 ug/ml measured after 48 hrs by MTT assay relative to control; assay type: toxicity, cell-based, THP-1; details: read-out: GI; procedure, shortened: as §3
Staphylococcus aureus [27] = assay: Growth inhibition of Staphylococcus aureus NCIM 2010 at 30 ug/ml measured after 12 hrs relative to control; assay type: functional; details: NCIM 2010, 12 h, read-out: GI; procedure, shortened: as §1

Row | SMILES | inhibition of growth at 3 µg/mL (Pseudomonas fluorescens [1]) [%] | inhibition of growth at 6.25 µg/mL [2] [%] | GI50 at 48 h [3] [µg/mL] | inhibition of growth at 30 µg/mL (Pseudomonas fluorescens [4]) [%] | IC50 [5] [µg/mL] | IC90 [5] [µg/mL] | GI50 at 48 h [6] [µg/mL] | inhibition at 48 h, 100 ug/ml [7] [%] | MIC (Candida albicans) [µg/mL] | inhibition of growth at 50 µg/mL [8] [%] | MIC (Pseudomonas fluorescens [9]) [µg/mL] | IC50 [10] [µg/mL] | IC90 [10] [µg/mL] | inhibition of growth at 10 µg/mL (Bacillus subtilis [11]) [%] | inhibition of growth at 3.13 µg/mL [12] [%] | inhibition of growth at 0.78 µg/mL [13] [%] | inhibition of growth at 12.5 µg/mL [14] [%] | inhibition of growth at 3.13 µg/mL [15] [%] | inhibition of growth at 30 µg/mL (Bacillus subtilis [16]) [%] | inhibition of growth at 0.78 µg/mL [17] [%] | other results
1 | CCOc1ccc2nc(Cl)c(/C=C3\SC(=S)NC3=O)cc2c1 | 50.2 | 101 | > 100 | 76 | 2.3 (≈ 6.56 µM) | 3.5 (≈ 9.98 µM) | > 100 | 33 | 125 (≈ 356 µM) | 100 | > 30 | 1.9 (≈ 5.42 µM) | 2.8 (≈ 7.98 µM) | -7.03 | 100 | -57 | 101 | 94.8 | 98.5 | -4.44 | inhibition of growth at 12.5 µg/mL [18]: 101%; inhibition of growth at 1.56 µg/mL [19]: 75.5%; GI50 at 48 h [20]: > 100 µg/mL; inhibition of growth at 6.25 µg/mL [21]: 102%; inhibition of growth at 10 µg/mL (Escherichia coli): 77.2%; inhibition of growth at 3 µg/mL (Staphylococcus aureus [22]): 42.7%; inhibition of growth at 10 µg/mL (Staphylococcus aureus [23]): 46.8%; selectivity ratio [24]: 28.6; inhibition of growth at 3 µg/mL (Bacillus subtilis [25]): -34%; inhibition at 48 h, 100 ug/ml [26]: 35.1%; inhibition of growth at 30 µg/mL (Staphylococcus aureus [27]): -29.8%
2 | Cc1cccc2cc(/C=C3\SC(=S)NC3=O)c(Cl)nc12 | 16.9 | 87.8 | > 100 | 59 | 7.6 (≈ 23.7 µM) | 12.9 (≈ 40.2 µM) | > 100 | 14.9 | 200 (≈ 623 µM) | 102 | > 30 | 4.8 (≈ 15 µM) | 18.2 (≈ 56.7 µM) | -0.291 | -5.18 | -16.3 | 95.4 | 39.9 | 6.66 | 20.1 | inhibition of growth at 12.5 µg/mL [18]: 49.2%; inhibition of growth at 1.56 µg/mL [19]: -20.5%; GI50 at 48 h [20]: > 100 µg/mL; inhibition of growth at 6.25 µg/mL [21]: 38.3%; inhibition of growth at 10 µg/mL (Escherichia coli): 27.5%; inhibition of growth at 3 µg/mL (Staphylococcus aureus [22]): -3.27%; inhibition of growth at 10 µg/mL (Staphylococcus aureus [23]): -9.23%; selectivity ratio [24]: 7.8; inhibition of growth at 3 µg/mL (Bacillus subtilis [25]): 3.54%; inhibition at 48 h, 100 ug/ml [26]: 2.58%; inhibition of growth at 30 µg/mL (Staphylococcus aureus [27]): 12.6%
